In ChEMBL document CHEMBL4665899, “Exploring the Chemical Space of Benzothiazole-Based DNA Gyrase B Inhibitors” (ACS Med Chem Lett, 2020):
≈ marks a conversion by molar mass, not a printed value.

Experiments:
Escherichia coli [1] = test: Inhibition of Escherichia coli DNA topoisomerase 4 assessed as enzyme residual activity at 10 uM using supercoiled pNO1 plasmid DNA as substrate incubated for 30 mins by fluorescence assay relative to control
[2] = biological target: Topoisomerase IV (Staphylococcus aureus) (UniProt P0C1U9+P0C1S7); test: Inhibition of Staphylococcus aureus DNA topoisomerase 4 assessed as enzyme residual activity at 10 uM using supercoiled pNO1 plasmid DNA as substrate incubated for 30 mins by fluorescence assay relative to control; type: protein-complex assay
DNA gyrase [3] = biological target: DNA gyrase (Escherichia coli, UniProt P0AES4+P0AES6); test: Inhibition of Escherichia coli DNA gyrase using relaxed pNO1 plasmid DNA as substrate incubated for 30 mins by fluorescence assay; type: protein-complex assay
[4] = biological target: DNA gyrase (Staphylococcus aureus) (UniProt P0A0K8+P20831); test: Inhibition of Staphylococcus aureus DNA gyrase assessed as enzyme residual activity at 10 uM using relaxed pNO1 plasmid DNA as substrate incubated for 30 mins by fluorescence assay relative to control; type: protein-complex assay
Sequence of DNA gyrase (Staphylococcus aureus) (P0A0K8 2-644 limits assumed): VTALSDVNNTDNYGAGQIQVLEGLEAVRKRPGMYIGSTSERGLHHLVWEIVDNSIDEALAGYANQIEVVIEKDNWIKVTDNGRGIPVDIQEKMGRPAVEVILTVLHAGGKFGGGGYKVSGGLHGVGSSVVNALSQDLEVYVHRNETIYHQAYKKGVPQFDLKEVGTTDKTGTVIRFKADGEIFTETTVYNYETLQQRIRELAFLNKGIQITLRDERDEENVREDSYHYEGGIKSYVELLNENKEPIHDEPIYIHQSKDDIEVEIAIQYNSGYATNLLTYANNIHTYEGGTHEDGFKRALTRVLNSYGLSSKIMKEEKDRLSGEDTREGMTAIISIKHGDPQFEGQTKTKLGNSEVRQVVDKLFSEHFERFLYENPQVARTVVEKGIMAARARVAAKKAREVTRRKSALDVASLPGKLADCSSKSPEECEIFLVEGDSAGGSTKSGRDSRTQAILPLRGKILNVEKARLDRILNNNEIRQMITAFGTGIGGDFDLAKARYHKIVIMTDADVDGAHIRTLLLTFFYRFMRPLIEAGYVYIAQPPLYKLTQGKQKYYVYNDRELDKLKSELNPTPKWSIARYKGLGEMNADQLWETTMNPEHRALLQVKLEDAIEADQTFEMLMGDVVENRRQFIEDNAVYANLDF
Sequence of DNA gyrase (Staphylococcus aureus) (P20831 whole entry partner): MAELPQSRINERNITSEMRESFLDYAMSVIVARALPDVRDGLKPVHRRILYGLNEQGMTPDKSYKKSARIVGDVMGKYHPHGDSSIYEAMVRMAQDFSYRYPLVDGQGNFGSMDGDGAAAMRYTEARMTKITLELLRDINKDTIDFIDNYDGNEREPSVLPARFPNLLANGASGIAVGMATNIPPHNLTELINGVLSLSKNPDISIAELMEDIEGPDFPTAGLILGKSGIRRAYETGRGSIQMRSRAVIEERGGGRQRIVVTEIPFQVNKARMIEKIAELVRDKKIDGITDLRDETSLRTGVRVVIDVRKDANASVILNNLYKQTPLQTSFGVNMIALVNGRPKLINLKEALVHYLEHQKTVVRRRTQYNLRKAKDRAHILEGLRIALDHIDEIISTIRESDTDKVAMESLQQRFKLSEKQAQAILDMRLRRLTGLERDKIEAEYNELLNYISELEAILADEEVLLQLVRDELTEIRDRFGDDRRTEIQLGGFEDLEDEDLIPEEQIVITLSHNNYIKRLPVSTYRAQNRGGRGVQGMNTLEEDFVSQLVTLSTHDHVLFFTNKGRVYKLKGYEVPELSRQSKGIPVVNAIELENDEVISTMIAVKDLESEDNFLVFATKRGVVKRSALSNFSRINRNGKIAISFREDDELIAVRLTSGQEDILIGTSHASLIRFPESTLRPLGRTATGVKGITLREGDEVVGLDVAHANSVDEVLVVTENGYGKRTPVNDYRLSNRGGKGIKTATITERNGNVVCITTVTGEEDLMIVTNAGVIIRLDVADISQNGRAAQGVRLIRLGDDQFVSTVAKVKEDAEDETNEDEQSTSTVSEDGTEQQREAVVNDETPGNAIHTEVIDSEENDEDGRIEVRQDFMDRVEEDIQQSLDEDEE

Topoisomerase IV = Topoisomerase IV (Staphylococcus aureus, UniProt P0C1S7+P0C1U9); test: Inhibition of Staphylococcus aureus DNA topoisomerase 4 using supercoiled pNO1 plasmid DNA as substrate incubated for 30 mins by fluorescence assay; type: protein-complex assay
Sequence of Topoisomerase IV (P0C1U9 whole entry): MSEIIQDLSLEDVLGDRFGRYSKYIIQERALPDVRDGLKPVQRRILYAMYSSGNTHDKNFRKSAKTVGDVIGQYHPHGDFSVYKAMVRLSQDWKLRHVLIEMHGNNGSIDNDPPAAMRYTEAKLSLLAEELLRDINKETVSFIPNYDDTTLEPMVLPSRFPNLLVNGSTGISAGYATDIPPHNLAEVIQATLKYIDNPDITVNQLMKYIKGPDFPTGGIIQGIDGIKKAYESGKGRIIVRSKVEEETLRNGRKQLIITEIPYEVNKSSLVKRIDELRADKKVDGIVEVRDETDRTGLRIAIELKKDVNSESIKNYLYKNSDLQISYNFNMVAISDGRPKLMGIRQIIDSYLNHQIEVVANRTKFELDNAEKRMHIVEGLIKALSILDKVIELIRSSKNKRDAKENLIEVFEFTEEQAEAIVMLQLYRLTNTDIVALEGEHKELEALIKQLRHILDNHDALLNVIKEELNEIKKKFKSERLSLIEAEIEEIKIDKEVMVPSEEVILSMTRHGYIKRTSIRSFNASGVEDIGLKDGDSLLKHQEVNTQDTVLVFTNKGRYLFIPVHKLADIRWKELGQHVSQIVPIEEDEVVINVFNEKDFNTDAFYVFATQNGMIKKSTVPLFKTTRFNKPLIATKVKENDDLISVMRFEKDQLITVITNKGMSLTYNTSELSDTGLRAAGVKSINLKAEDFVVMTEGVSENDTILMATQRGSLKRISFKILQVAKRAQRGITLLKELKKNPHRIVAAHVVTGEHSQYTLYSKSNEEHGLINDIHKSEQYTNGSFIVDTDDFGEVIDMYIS
Sequence of Topoisomerase IV (P0C1S7 whole entry): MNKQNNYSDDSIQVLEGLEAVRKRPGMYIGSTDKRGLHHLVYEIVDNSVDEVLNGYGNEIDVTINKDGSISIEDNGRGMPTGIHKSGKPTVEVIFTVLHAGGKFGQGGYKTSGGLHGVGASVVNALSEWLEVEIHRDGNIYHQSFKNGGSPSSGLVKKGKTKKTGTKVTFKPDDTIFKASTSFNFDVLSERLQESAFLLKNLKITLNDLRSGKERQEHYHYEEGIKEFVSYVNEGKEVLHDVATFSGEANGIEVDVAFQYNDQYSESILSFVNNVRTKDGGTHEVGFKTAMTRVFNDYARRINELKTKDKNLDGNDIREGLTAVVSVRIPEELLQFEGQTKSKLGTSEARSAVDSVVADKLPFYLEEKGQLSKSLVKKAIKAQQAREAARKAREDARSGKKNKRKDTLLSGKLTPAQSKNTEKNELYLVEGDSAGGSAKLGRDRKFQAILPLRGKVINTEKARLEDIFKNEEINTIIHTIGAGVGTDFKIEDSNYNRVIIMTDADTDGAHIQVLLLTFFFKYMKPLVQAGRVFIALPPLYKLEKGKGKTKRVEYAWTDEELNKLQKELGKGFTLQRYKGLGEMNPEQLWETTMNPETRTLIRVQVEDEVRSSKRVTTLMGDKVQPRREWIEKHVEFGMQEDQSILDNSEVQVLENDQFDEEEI

Escherichia coli [5] = test: Antibacterial activity against outer membrane impaired Escherichia coli JD17464 harboring lpxC mutant assessed as minimum inhibitory concentration required for >=90% inhibition of bacterial growth measured after 24 hrs by broth microdilution method; type: functional
Pseudomonas aeruginosa = test: Antibacterial activity against Pseudomonas aeruginosa ATCC 27853 assessed as minimum inhibitory concentration required for >=90% inhibition of bacterial growth measured after 24 hrs by broth microdilution method; type: functional
In short: (§1)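 Strains were grown from cation-adjusted Mueller-Hinton agar slants into cation-adjusted MH broth at 37°C for 16-20 h at 100 rpm. Broth microdilution followed CLSI guidelines, with a final inoculum of 5×10^5 CFU/mL mixed 1:1 with compound in MH broth and incubated for 24 h at 37°C. Growth was read as A620 and expressed as percentage inhibition relative to untreated controls. Each plate included a ciprofloxacin positive control.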

Enterococcus faecalis = test: Antibacterial activity against Enterococcus faecalis ATCC 29212 assessed as minimum inhibitory concentration required for >=90% inhibition of bacterial growth after 24 hrs by broth microdilution method; type: functional; in short: as §1
[6] = Inhibition of Escherichia coli DNA topoisomerase 4 using supercoiled pNO1 plasmid DNA as substrate incubated for 30 mins by fluorescence assay
DNA gyrase [7] = biological target: DNA gyrase (Staphylococcus aureus, UniProt P0A0K8+P20831); test: Inhibition of Staphylococcus aureus DNA gyrase using relaxed pNO1 plasmid DNA as substrate incubated for 30 mins by fluorescence assay; type: protein-complex assay
Sequence of DNA gyrase (Staphylococcus aureus, UniProt P0A0K8+P20831) (P0A0K8 whole entry): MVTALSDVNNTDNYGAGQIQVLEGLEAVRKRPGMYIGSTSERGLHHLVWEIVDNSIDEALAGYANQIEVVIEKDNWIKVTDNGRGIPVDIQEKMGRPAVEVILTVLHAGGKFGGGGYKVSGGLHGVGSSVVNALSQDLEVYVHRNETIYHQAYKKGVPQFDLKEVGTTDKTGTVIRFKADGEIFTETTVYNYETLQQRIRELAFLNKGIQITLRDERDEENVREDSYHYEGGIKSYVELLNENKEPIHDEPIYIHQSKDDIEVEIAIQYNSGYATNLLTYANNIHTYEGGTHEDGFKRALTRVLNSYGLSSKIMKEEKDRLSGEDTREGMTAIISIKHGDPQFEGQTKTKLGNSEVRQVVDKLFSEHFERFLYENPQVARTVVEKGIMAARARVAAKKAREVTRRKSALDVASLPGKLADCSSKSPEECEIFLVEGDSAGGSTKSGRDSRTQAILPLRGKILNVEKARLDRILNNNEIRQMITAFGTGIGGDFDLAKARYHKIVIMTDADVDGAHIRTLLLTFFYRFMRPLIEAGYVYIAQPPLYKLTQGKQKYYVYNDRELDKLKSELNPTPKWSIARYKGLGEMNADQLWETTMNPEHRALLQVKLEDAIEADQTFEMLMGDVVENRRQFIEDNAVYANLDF
Sequence of DNA gyrase (Staphylococcus aureus, UniProt P0A0K8+P20831) (P20831 whole entry): as the sequence (P20831 whole entry partner) above

Staphylococcus aureus = test: Antibacterial activity against Staphylococcus aureus ATCC 29213 assessed as minimum inhibitory concentration required for >=90% inhibition of bacterial growth measured after 24 hrs by broth microdilution method; type: functional; in short: as §1
Escherichia coli [8] = test: Antibacterial activity against Escherichia coli ATCC 25922 assessed as minimum inhibitory concentration required for >=90% inhibition of bacterial growth measured after 24 hrs by broth microdilution method; type: functional
In short: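 Cation-adjusted Mueller Hinton broth culture grown 16-20 h at 37°C with 100 rpm shaking. CLSI broth microdilution at a final inoculum of 5×10^5 CFU/mL, 8 concentrations from […], incubated 24 h at 37°C. A620 read and growth inhibition expressed as % of untreated controls. Ciprofloxacin positive control on every plate; n = 3.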

Escherichia coli [9] = test: Antibacterial activity against efflux pump defective Escherichia coli JW5503 harbouring tolC mutant assessed as minimum inhibitory concentration required for >=90% inhibition of bacterial growth measured after 24 hrs by broth microdilution method; type: functional

Cc1[nH]c(C(=O)Nc2nc3ccc(N)cc3s2)c(Cl)c1Cl
Activity (Escherichia coli [1]): 100%
Activity [2]: 100%
IC50 (DNA gyrase [3]): 16000 nM
Activity [4]: 60%

O=C(O)C(=O)Nc1ccc2nc(NC(=O)c3cc(Br)c(Br)[nH]3)sc2c1
IC50 (Topoisomerase IV): 10000 nM

Cc1[nH]c(C(=O)Nc2ccc3nc(NC(=O)C(=O)O)sc3c2)c(Cl)c1Cl
MIC (Escherichia coli [5]): > 50 µM
MIC (Pseudomonas aeruginosa): > 50 µM
MIC (Enterococcus faecalis): > 50 µM
IC50 [6]: 6400 nM
IC50 (DNA gyrase [7]): 250 nM
MIC (Staphylococcus aureus): > 50 µM
IC50 (DNA gyrase [3]): 29 nM
IC50 (Topoisomerase IV): 910 nM

CC(=O)Nc1ccc2nc(NC(=O)c3[nH]c(C)c(Cl)c3Cl)sc2c1
MIC (Escherichia coli [8]): > 50 µM
MIC (Escherichia coli [5]): > 50 µM
MIC (Pseudomonas aeruginosa): > 50 µM
MIC (Enterococcus faecalis): 3.13 µM (≈ 1.2 µg/mL)
IC50 [6]: 4600 nM
IC50 (DNA gyrase [7]): 400 nM
MIC (Staphylococcus aureus): > 50 µM
IC50 (DNA gyrase [3]): 9.5 nM
MIC (Escherichia coli [9]): 0.78 µM (≈ 0.299 µg/mL)
IC50 (Topoisomerase IV): 1600 nM

CCOC(=O)C(=O)Nc1ccc2nc(NC(=O)c3[nH]c(C)c(Cl)c3Cl)sc2c1
MIC (Escherichia coli [8]): > 50 µM
MIC (Escherichia coli [5]): > 50 µM
MIC (Pseudomonas aeruginosa): > 50 µM
MIC (Enterococcus faecalis): > 50 µM
Activity (Escherichia coli [1]): 100%
Activity [2]: 100%
MIC (Staphylococcus aureus): > 50 µM
IC50 (DNA gyrase [3]): 48 nM
MIC (Escherichia coli [9]): 50 µM (≈ 22.1 µg/mL)
Activity [4]: 100%

Cc1[nH]c(C(=O)Nc2nc3ccc(NC(N)=O)cc3s2)c(Cl)c1Cl
MIC (Escherichia coli [8]): > 50 µM
MIC (Escherichia coli [5]): > 50 µM
MIC (Pseudomonas aeruginosa): > 50 µM
MIC (Enterococcus faecalis): > 50 µM
IC50 [6]: 5200 nM
IC50 (DNA gyrase [7]): 1300 nM
MIC (Staphylococcus aureus): > 50 µM
IC50 (DNA gyrase [3]): 26 nM
MIC (Escherichia coli [9]): 1.56 µM (≈ 0.599 µg/mL)
IC50 (Topoisomerase IV): 5800 nM

Cc1[nH]c(C(=O)Nc2nc3ccc(NC(=O)CCN)cc3s2)c(Cl)c1Cl
MIC (Escherichia coli [8]): > 50 µM
MIC (Escherichia coli [5]): > 50 µM
MIC (Pseudomonas aeruginosa): > 50 µM
MIC (Enterococcus faecalis): 12.5 µM (≈ 5.15 µg/mL)
IC50 [6]: 10000 nM
IC50 (DNA gyrase [7]): 1500 nM
MIC (Staphylococcus aureus): > 50 µM
IC50 (DNA gyrase [3]): 110 nM
MIC (Escherichia coli [9]): 12.5 µM (≈ 5.15 µg/mL)
IC50 (Topoisomerase IV): 290 nM

CCOC(=O)C(=O)Nc1nc2ccc(NC(=O)c3[nH]c(C)c(Cl)c3Cl)cc2s1
MIC (Escherichia coli [8]): > 50 µM
MIC (Escherichia coli [5]): > 50 µM
MIC (Pseudomonas aeruginosa): > 50 µM
MIC (Enterococcus faecalis): > 50 µM
Activity (Escherichia coli [1]): 100%
Activity [2]: 100%
MIC (Staphylococcus aureus): > 50 µM
IC50 (DNA gyrase [3]): 290 nM
MIC (Escherichia coli [9]): > 50 µM
Activity [4]: 69%

O=C(O)c1cn(C2CC2)c2cc(N3CCNCC3)c(F)cc2c1=O [CIPROFLOXACIN]
MIC (Escherichia coli [8]): 0.05 µM (≈ 0.0166 µg/mL)

Cc1[nH]c(C(=O)Nc2nc3ccc(NC(=O)C(=O)O)cc3s2)c(Cl)c1Cl
MIC (Escherichia coli [5]): > 50 µM
MIC (Pseudomonas aeruginosa): > 50 µM
MIC (Enterococcus faecalis): > 50 µM
IC50 [6]: 75 nM
MIC (Staphylococcus aureus): > 50 µM
IC50 (Topoisomerase IV): 290 nM

Cc1[nH]c(C(=O)Nc2nc3ccc(NC(=O)CCNC(=O)OC(C)(C)C)cc3s2)c(Cl)c1Cl
MIC (Escherichia coli [8]): > 50 µM
MIC (Escherichia coli [5]): > 50 µM
MIC (Pseudomonas aeruginosa): > 50 µM
MIC (Enterococcus faecalis): > 50 µM
Activity (Escherichia coli [1]): 100%
Activity [2]: 100%
IC50 (DNA gyrase [7]): 780 nM
MIC (Staphylococcus aureus): > 50 µM
IC50 (DNA gyrase [3]): 110 nM
MIC (Escherichia coli [9]): > 50 µM

CCOC(=O)C(=O)Nc1ccc2nc(NC(=O)c3cc(Br)c(Br)[nH]3)[nH]c2c1
MIC (Escherichia coli [8]): > 50 µM
MIC (Escherichia coli [5]): > 50 µM
MIC (Pseudomonas aeruginosa): > 50 µM
MIC (Enterococcus faecalis): > 50 µM
Activity (Escherichia coli [1]): 100%
Activity [2]: 100%
MIC (Staphylococcus aureus): > 50 µM
IC50 (DNA gyrase [3]): 4000 nM
MIC (Escherichia coli [9]): > 50 µM
Activity [4]: 100%

O=C(O)CC(=O)Nc1ccc2nc(NC(=O)c3cc(Br)c(Br)[nH]3)[nH]c2c1
MIC (Escherichia coli [8]): > 50 µM
MIC (Escherichia coli [5]): > 50 µM
MIC (Pseudomonas aeruginosa): > 50 µM
MIC (Enterococcus faecalis): > 50 µM
Activity (Escherichia coli [1]): 100%
Activity [2]: 100%
MIC (Staphylococcus aureus): > 50 µM
IC50 (DNA gyrase [3]): 1500 nM
MIC (Escherichia coli [9]): > 50 µM
Activity [4]: 100%

COC(=O)CC(=O)Nc1ccc2nc(NC(=O)c3cc(Br)c(Br)[nH]3)[nH]c2c1
MIC (Escherichia coli [8]): > 50 µM
MIC (Escherichia coli [5]): > 50 µM
MIC (Pseudomonas aeruginosa): > 50 µM
MIC (Enterococcus faecalis): > 50 µM
Activity (Escherichia coli [1]): 100%
Activity [2]: 100%
MIC (Staphylococcus aureus): > 50 µM
IC50 (DNA gyrase [3]): 7000 nM
MIC (Escherichia coli [9]): > 50 µM
Activity [4]: 100%

Cc1[nH]c(C(=O)Nc2nc3ccc(NC(=O)CN)cc3s2)c(Cl)c1Cl
MIC (Escherichia coli [8]): > 50 µM
MIC (Escherichia coli [5]): > 50 µM
MIC (Pseudomonas aeruginosa): > 50 µM
MIC (Enterococcus faecalis): 6.25 µM (≈ 2.49 µg/mL)
Activity (Escherichia coli [1]): 100%
Activity [2]: 100%
IC50 (DNA gyrase [7]): 380 nM
MIC (Staphylococcus aureus): 25 µM (≈ 9.96 µg/mL)
IC50 (DNA gyrase [3]): 280 nM
MIC (Escherichia coli [9]): 3.13 µM (≈ 1.25 µg/mL)

Cc1[nH]c(C(=O)Nc2nc3ccc(NC(=O)c4ccncc4)cc3s2)c(Cl)c1Cl
MIC (Escherichia coli [8]): > 50 µM
MIC (Escherichia coli [5]): > 50 µM
MIC (Pseudomonas aeruginosa): > 50 µM
MIC (Enterococcus faecalis): > 50 µM
Activity (Escherichia coli [1]): 100%
Activity [2]: 100%
MIC (Staphylococcus aureus): > 50 µM
IC50 (DNA gyrase [3]): 2500 nM
MIC (Escherichia coli [9]): > 50 µM
Activity [4]: 100%

CC(=O)Nc1nc2ccc(NC(=O)c3[nH]c(C)c(Cl)c3Cl)cc2s1
MIC (Escherichia coli [8]): > 50 µM
MIC (Escherichia coli [5]): > 50 µM
MIC (Pseudomonas aeruginosa): > 50 µM
MIC (Enterococcus faecalis): > 50 µM
Activity (Escherichia coli [1]): 100%
Activity [2]: 100%
IC50 (DNA gyrase [7]): 35400 nM
MIC (Staphylococcus aureus): > 50 µM
IC50 (DNA gyrase [3]): 66 nM
MIC (Escherichia coli [9]): > 50 µM

O=C(O)C(=O)Nc1ccc2nc(NC(=O)c3cc(Br)c(Br)[nH]3)[nH]c2c1
MIC (Escherichia coli [5]): > 50 µM
MIC (Pseudomonas aeruginosa): > 50 µM
MIC (Enterococcus faecalis): > 50 µM
IC50 [6]: 12000 nM
IC50 (DNA gyrase [7]): 80000 nM
MIC (Staphylococcus aureus): > 50 µM
IC50 (DNA gyrase [3]): 600 nM
IC50 (Topoisomerase IV): 31000 nM

Cc1[nH]c(C(=O)Nc2nc3ccc(NC(=O)CNC(=O)OC(C)(C)C)cc3s2)c(Cl)c1Cl
MIC (Escherichia coli [8]): > 50 µM
MIC (Escherichia coli [5]): > 50 µM
MIC (Pseudomonas aeruginosa): > 50 µM
MIC (Enterococcus faecalis): 3.13 µM (≈ 1.56 µg/mL)
Activity (Escherichia coli [1]): 60%
Activity [2]: 100%
IC50 (DNA gyrase [7]): 260 nM
MIC (Staphylococcus aureus): > 50 µM
IC50 (DNA gyrase [3]): 29 nM
MIC (Escherichia coli [9]): 0.78 µM (≈ 0.389 µg/mL)

COC(=O)CC(=O)Nc1nc2ccc(NC(=O)c3[nH]c(C)c(Cl)c3Cl)cc2s1
MIC (Escherichia coli [8]): > 50 µM
MIC (Escherichia coli [5]): > 50 µM
MIC (Pseudomonas aeruginosa): > 50 µM
MIC (Enterococcus faecalis): > 50 µM
Activity (Escherichia coli [1]): 100%
Activity [2]: 48%
MIC (Staphylococcus aureus): > 50 µM
IC50 (DNA gyrase [3]): 200 nM
MIC (Escherichia coli [9]): 1.56 µM (≈ 0.688 µg/mL)
Activity [4]: 59%
